According to ChEMBL document CHEMBL3608301, “Phenolic Compounds from Atriplex littoralis and Their Radiation-Mitigating Activity” (J Nat Prod, 2015):

Tests used:
PBL [1] = assay: Radioprotective activity in 2-Gy gamma irradiated human PBL assessed as incidence of micronuclei in binucleated cells at 1.8 uM treated for 2 to 19 hrs followed by compound washout measured after 72 hrs by cytochalasin-B-blocked micronucleus assay (reference value: 1.2 +/- 0.03); format: functional
How it was run: (§1)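 Venous blood from five healthy male volunteers was γ-irradiated at 2 Gy (0.45 Gy/min) at room temperature and cultured. Compounds (0.8−7.4 μM final) were added 2 to 19 h after irradiation, at 37 °C. Cultures were then rinsed and moved to fresh RPMI 1640 for 72 h. Cytokinesis-block micronucleus assay: ≥1000 binucleated cells scored per sample (Countryman–Heddle criteria). Controls were non-treated irradiated cultures; one-way ANOVA with Tukey test.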

PBL [2] = assay: Radioprotective activity in 2-Gy gamma irradiated human PBL assessed as incidence of micronuclei in binucleated cells at 3.5 uM treated for 2 to 19 hrs followed by compound washout measured after 72 hrs by cytochalasin-B-blocked micronucleus assay (reference value: 1.2 +/- 0.03); format: functional; how it was run: as §1
PBL [3] = assay: Radioprotective activity in 2-Gy gamma irradiated human PBL assessed as incidence of micronuclei in binucleated cells at 7 uM treated for 2 to 19 hrs followed by compound washout measured after 72 hrs by cytochalasin-B-blocked micronucleus assay (reference value: 1.2 +/- 0.03); format: functional; how it was run: as §1
PBL [4] = assay: Toxicity in 2-Gy gamma irradiated human PBL assessed as cytokinesis-block proliferation index at 1.8 uM treated for 2 to 19 hrs followed by compound washout measured after 72 hrs (reference value: 1.6 +/- 0.1); format: cell-based
PBL [5] = assay: Toxicity in 2-Gy gamma irradiated human PBL assessed as cytokinesis-block proliferation index at 3.5 uM treated for 2 to 19 hrs followed by compound washout measured after 72 hrs (reference value: 1.6 +/- 0.1); format: cell-based
PBL [6] = assay: Toxicity in 2-Gy gamma irradiated human PBL assessed as cytokinesis-block proliferation index at 7 uM treated for 2 to 19 hrs followed by compound washout measured after 72 hrs (reference value: 1.6 +/- 0.1); format: cell-based
PBL [7] = assay: Radioprotective activity in 2-Gy gamma irradiated human PBL assessed as binucleated cells with micronuclei at 1.8 uM treated for 2 to 19 hrs followed by compound washout measured after 72 hrs by cytochalasin-B-blocked micronucleus assay (reference value: 15.5 +/- 0.6%); format: functional; how it was run: as §1
PBL [8] = assay: Radioprotective activity in 2-Gy gamma irradiated human PBL assessed as binucleated cells with micronuclei at 3.5 uM treated for 2 to 19 hrs followed by compound washout measured after 72 hrs by cytochalasin-B-blocked micronucleus assay (reference value: 15.5 +/- 0.6%); format: functional; how it was run: as §1
PBL [9] = assay: Radioprotective activity in 2-Gy gamma irradiated human PBL assessed as binucleated cells with micronuclei at 7 uM treated for 2 to 19 hrs followed by compound washout measured after 72 hrs by cytochalasin-B-blocked micronucleus assay (reference value: 15.5 +/- 0.6%); format: functional; how it was run: as §1
PBL [10] = assay: Radioprotective activity in 2-Gy gamma irradiated human PBL assessed as frequency of micronuclei at 1.8 uM treated for 2 to 19 hrs followed by compound washout measured after 72 hrs by cytochalasin-B-blocked micronucleus assay relative to control; format: functional; how it was run: as §1
PBL [11] = assay: Radioprotective activity in 2-Gy gamma irradiated human PBL assessed as frequency of micronuclei at 3.5 uM treated for 2 to 19 hrs followed by compound washout measured after 72 hrs by cytochalasin-B-blocked micronucleus assay relative to control; format: functional; how it was run: as §1
PBL [12] = assay: Radioprotective activity in 2-Gy gamma irradiated human PBL assessed as frequency of micronuclei at 7 uM treated for 2 to 19 hrs followed by compound washout measured after 72 hrs by cytochalasin-B-blocked micronucleus assay relative to control; format: functional; how it was run: as §1
PBL [13] = assay: Radioprotective activity in 2-Gy gamma irradiated human PBL assessed as incidence of micronuclei in 1000 binucleated cells at 1.8 uM treated for 2 to 19 hrs followed by compound washout measured after 72 hrs by cytochalasin-B-blocked micronucleus assay (reference value: 183 +/- 9.6); format: functional; how it was run: as §1
PBL [14] = assay: Radioprotective activity in 2-Gy gamma irradiated human PBL assessed as incidence of micronuclei in 1000 binucleated cells at 3.5 uM treated for 2 to 19 hrs followed by compound washout measured after 72 hrs by cytochalasin-B-blocked micronucleus assay (reference value: 183 +/- 9.6); format: functional; how it was run: as §1
PBL [15] = assay: Radioprotective activity in 2-Gy gamma irradiated human PBL assessed as incidence of micronuclei in 1000 binucleated cells at 7 uM treated for 2 to 19 hrs followed by compound washout measured after 72 hrs by cytochalasin-B-blocked micronucleus assay (reference value: 183 +/- 9.6); format: functional; how it was run: as §1
PBL [16] = assay: Radioprotective activity in 2-Gy gamma irradiated human PBL assessed as incidence of micronuclei in binucleated cells at 3.7 uM treated for 2 to 19 hrs followed by compound washout measured after 72 hrs by cytochalasin-B-blocked micronucleus assay (reference value: 1.2 +/- 0.03); format: functional; how it was run: as §1
PBL [17] = assay: Radioprotective activity in 2-Gy gamma irradiated human PBL assessed as incidence of micronuclei in binucleated cells at 7.4 uM treated for 2 to 19 hrs followed by compound washout measured after 72 hrs by cytochalasin-B-blocked micronucleus assay (reference value: 1.2 +/- 0.03); format: functional; how it was run: as §1
PBL [18] = assay: Toxicity in 2-Gy gamma irradiated human PBL assessed as cytokinesis-block proliferation index at 3.7 uM treated for 2 to 19 hrs followed by compound washout measured after 72 hrs (reference value: 1.6 +/- 0.1); format: cell-based
PBL [19] = assay: Toxicity in 2-Gy gamma irradiated human PBL assessed as cytokinesis-block proliferation index at 7.4 uM treated for 2 to 19 hrs followed by compound washout measured after 72 hrs (reference value: 1.6 +/- 0.1); format: cell-based
PBL [20] = assay: Radioprotective activity in 2-Gy gamma irradiated human PBL assessed as binucleated cells with micronuclei at 3.7 uM treated for 2 to 19 hrs followed by compound washout measured after 72 hrs by cytochalasin-B-blocked micronucleus assay (reference value: 15.5 +/- 0.6%); format: functional; how it was run: as §1
PBL [21] = assay: Radioprotective activity in 2-Gy gamma irradiated human PBL assessed as binucleated cells with micronuclei at 7.4 uM treated for 2 to 19 hrs followed by compound washout measured after 72 hrs by cytochalasin-B-blocked micronucleus assay (reference value: 15.5 +/- 0.6%); format: functional; how it was run: as §1
PBL [22] = assay: Radioprotective activity in 2-Gy gamma irradiated human PBL assessed as frequency of micronuclei at 3.7 uM treated for 2 to 19 hrs followed by compound washout measured after 72 hrs by cytochalasin-B-blocked micronucleus assay relative to control; format: functional; how it was run: as §1
PBL [23] = assay: Radioprotective activity in 2-Gy gamma irradiated human PBL assessed as frequency of micronuclei at 7.4 uM treated for 2 to 19 hrs followed by compound washout measured after 72 hrs by cytochalasin-B-blocked micronucleus assay relative to control; format: functional; how it was run: as §1
PBL [24] = assay: Radioprotective activity in 2-Gy gamma irradiated human PBL assessed as incidence of micronuclei in 1000 binucleated cells at 3.7 uM treated for 2 to 19 hrs followed by compound washout measured after 72 hrs by cytochalasin-B-blocked micronucleus assay (reference value: 183 +/- 9.6); format: functional
How it was run: (§2)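 Venous blood from five healthy male volunteers was gamma-irradiated at 2 Gy (0.45 Gy/min) at room temperature, then cultured. Compounds (0.8–7.4 μM final) were added after irradiation for 19 h at 37 °C. Cells were rinsed and moved to fresh RPMI 1640 for 72 h. At least 1000 binucleated cells per sample were scored for micronuclei and CBPI calculated. Analysis used one-way ANOVA with Tukey test.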

PBL [25] = assay: Radioprotective activity in 2-Gy gamma irradiated human PBL assessed as incidence of micronuclei in 1000 binucleated cells at 7.4 uM treated for 2 to 19 hrs followed by compound washout measured after 72 hrs by cytochalasin-B-blocked micronucleus assay (reference value: 183 +/- 9.6); format: functional; how it was run: as §2

OC[C@H]1O[C@@H](OCc2ccc(O)cc2)[C@H](O)[C@@H](O)[C@@H]1O
Activity (PBL [1]): 1.2
Activity (PBL [2]): 1.2
Activity (PBL [3]): 1.2
Activity (PBL [4]): 1.7
Activity (PBL [5]): 1.8
Activity (PBL [6]): 1.7
Activity (PBL [7]): 13.1%
Activity (PBL [8]): 13.1%
Activity (PBL [9]): 13.6%
Activity (PBL [10]): 85.5%
Activity (PBL [11]): 85.1%
Activity (PBL [12]): 87%
Activity (PBL [13]): 156.4
Activity (PBL [14]): 155.7
Activity (PBL [15]): 159.2

OC[C@H]1O[C@@H](Oc2ccc(O)cc2)[C@H](O)[C@@H](O)[C@@H]1O [ARBUTIN]
Activity (PBL [1]): 1.3
Activity (PBL [16]): 1.3
Activity (PBL [17]): 1.2
Activity (PBL [4]): 1.7
Activity (PBL [18]): 1.8
Activity (PBL [19]): 1.6
Activity (PBL [7]): 15.1%
Activity (PBL [20]): 15%
Activity (PBL [21]): 15.8%
Activity (PBL [10]): 104.5%
Activity (PBL [22]): 103.4%
Activity (PBL [23]): 107.8%
Activity (PBL [13]): 191.2
Activity (PBL [24]): 189.3
Activity (PBL [25]): 197.2
